The values below come from ChEMBL document CHEMBL2401703, “Synthesis of pyrazolo[1,5-a][1,3,5]triazine derivatives as inhibitors of thymidine phosphorylase” (Eur J Med Chem, 2013).

The target of assay [1] is Thymidine phosphorylase (Escherichia coli K-12) (UniProt P07650). Nature of the assay: Inhibition of recombinant Escherichia coli thymidine phosphorylase using thymidine as substrate at 50 uM by UV-spectrophotometric analysis relative to control. In short, it runs like this: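 TP (1.5 U/ml stock in pH 7.0 phosphate buffer) mixed with compound in DMSO (DMSO alone as blank) and thymidine (5 mM stock, 200 µl into 1 ml total) in pH 7.4 phosphate buffer. Absorbance decrease at 290 nm read at 4, 8, 12, 16 and 20 min. Velocity taken from the slope of a linear fit. Percent inhibition calculated versus the blank.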

For another assay, the target named is Thymidine phosphorylase (Escherichia coli K-12, UniProt P07650). Description: Inhibition of recombinant Escherichia coli thymidine phosphorylase using thymidine as substrate by UV-spectrophotometric analysis.
The target in assay [2] is Thymidine phosphorylase (Escherichia coli K-12) (UniProt P07650). Description: Ratio of 7-deazaxanthine IC50 to compound IC50 for recombinant Escherichia coli thymidine phosphorylase.
Assay [3] has the same target. Nature of the assay: Non-competitive inhibition of recombinant Escherichia coli thymidine phosphorylase using thymidine as substrate at 0.01 to 0.2 uM by Lineweaver-burk plot analysis.

Each structure is given as a SMILES string. Calls of active or inactive are those of the source. No cut-off for these calls is given here. Where only a bound is given, the exact number is not on record here.

Chain of Thymidine phosphorylase (P07650 whole entry): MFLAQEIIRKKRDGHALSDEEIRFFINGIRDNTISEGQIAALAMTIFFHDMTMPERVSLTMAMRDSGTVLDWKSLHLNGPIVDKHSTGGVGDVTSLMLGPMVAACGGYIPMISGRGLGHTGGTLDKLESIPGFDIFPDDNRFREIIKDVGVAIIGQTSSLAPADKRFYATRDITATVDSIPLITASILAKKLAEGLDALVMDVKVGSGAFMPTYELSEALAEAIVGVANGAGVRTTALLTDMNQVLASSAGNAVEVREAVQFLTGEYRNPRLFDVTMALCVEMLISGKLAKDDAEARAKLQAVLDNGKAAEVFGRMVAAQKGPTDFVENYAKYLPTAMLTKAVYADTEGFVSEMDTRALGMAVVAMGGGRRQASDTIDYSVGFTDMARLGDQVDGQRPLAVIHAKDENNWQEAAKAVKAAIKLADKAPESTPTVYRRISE
Chain of Thymidine phosphorylase (Escherichia coli K-12) (P07650 whole entry, looked up): as the sequence (P07650 whole entry) above

What is called inhibition is the percentage by which the read-out fell short of the control. Take `CC(C)(C)c1cc2[nH]c(=O)[nH]c(=O)n2n1`: in assay [1], the inhibition is less than 50%.

Turning to `O=c1[nH]c(=O)n2ncc(-c3ccccc3)c2[nH]1`, the inhibition in assay [1] was less than 50%.

By IC50 is commonly meant the concentration at which inhibition is half-maximal. As for `COc1ccc(-c2cnn3c(=O)[nH]c(=S)[nH]c23)cc1`, on Thymidine phosphorylase, the concentration for half-maximal inhibition (IC50) came out at 39.7 µM. Moreover, the inhibition in assay [1] is 50%.

Consider `COc1ccc(-c2cnn3c(=O)[nH]c(=O)[nH]c23)cc1`, for which the inhibition in assay [1] was less than 50%.

Regarding `O=c1[nH]c(=S)[nH]c2c(-c3ccccc3)cnn12`, the half-maximal inhibitory concentration (IC50) on Thymidine phosphorylase was 26.3 µM. In addition, in assay [1], the inhibition amounted to 50%.

Turning to `Cc1cc2[nH]c(=O)[nH]c(=O)n2n1`, in assay [1], the inhibition is less than 50%.

Turning to `O=c1[nH]c(=S)[nH]c2cc(C(F)(F)F)nn12`, the IC50 on Thymidine phosphorylase turned out to be 32.6 µM. In addition, the inhibition in assay [1] is 50%.

With `Cc1ccc(-c2cc3[nH]c(=O)[nH]c(=O)n3n2)cc1`, the inhibition in assay [1] is less than 50%.

Turning to `O=c1[nH]c(=O)n2ncc(Br)c2[nH]1`, the inhibition in assay [1] was less than 50%.

`O=c1[nH]c(=O)n2ncc(-c3ccc(Cl)cc3)c2[nH]1`: the inhibition in assay [1] was less than 50%.

Turning to `COc1ccc(-c2cc3[nH]c(=O)[nH]c(=O)n3n2)cc1`, the inhibition in assay [1] was less than 50%.

In the case of `O=c1[nH]c(=O)n2nccc2[nH]1`, the inhibition in assay [1] is less than 50%.

In the case of `CC(C)(C)c1ccc(-c2cnn3c(=O)[nH]c(=S)[nH]c23)cc1`, the half-inhibitory concentration (IC50) on Thymidine phosphorylase was determined as 5.6 µM. In addition, the inhibition in assay [1] stood at 50%.

Consider `CCOc1ccc(-c2cnn3c(=O)[nH]c(=S)[nH]c23)cc1`, for which the IC50 on Thymidine phosphorylase is 15.5 µM.

As to `O=c1[nH]c(=S)[nH]c2cc(-c3ccc(Cl)cc3)nn12`, the 50% inhibitory concentration (IC50) at Thymidine phosphorylase was 33.5 µM. In addition, in assay [1], the inhibition was 50%.

On to `Cc1ccc(-c2cc3[nH]c(=S)[nH]c(=O)n3n2)cc1`, for which, at Thymidine phosphorylase, the IC50 was determined as 19.3 µM. Moreover, the inhibition in assay [1] was found to be 50%.

In the case of `Cc1cnn2c(=O)[nH]c(=S)[nH]c12`, the concentration for half-maximal inhibition (IC50) on Thymidine phosphorylase worked out at 87.3 µM. Further, in assay [1], the inhibition is less than 50%.

In the case of `Cc1ccc(-c2cnn3c(=O)[nH]c(=S)[nH]c23)cc1`, the IC50 at Thymidine phosphorylase was determined as 1.7 µM. For the same molecule, the inhibition in assay [1] worked out at 50%.

As to `O=c1[nH]c(=O)n2nc(-c3ccc(Cl)cc3)cc2[nH]1`, the inhibition in assay [1] is less than 50%.

Consider `O=c1[nH]c(=O)n2nc(-c3ccccc3)cc2[nH]1`, for which, in assay [1], the inhibition is less than 50%.

For the molecule `O=c1[nH]c(=O)n2nc(-c3ccc(F)cc3)cc2[nH]1`, the inhibition in assay [1] is less than 50%.

As to `O=c1[nH]c(=S)[nH]c2cc(-c3ccc(F)cc3)nn12`, the IC50 on Thymidine phosphorylase was 41.7 µM. Moreover, the inhibition in assay [1] stood at 50%.

On to `O=c1[nH]c(=O)n2nc(C(F)(F)F)cc2[nH]1`, for which the inhibition in assay [1] was less than 50%.

As for `O=c1[nH]c(=O)n2ncc(-c3ccc(F)cc3)c2[nH]1`, the inhibition in assay [1] was less than 50%.

As for `CC(C)(C)c1ccc(-c2cc3[nH]c(=S)[nH]c(=O)n3n2)cc1`, the 50% inhibitory concentration (IC50) at Thymidine phosphorylase came out at 6.6 µM. For the same molecule, the inhibition in assay [1] was 50%.

`O=c1[nH]c(=S)[nH]c2c(-c3ccc([N+](=O)[O-])cc3)cnn12`: the 50% inhibitory concentration (IC50) at Thymidine phosphorylase came out at 0.58 µM.

With `O=c1[nH]c(=S)[nH]c2cc(-c3ccc(Br)cc3)nn12`, the IC50 on Thymidine phosphorylase was found to be 34.9 µM. Moreover, in assay [1], the inhibition was determined as 50%.

Turning to `Cc1cc2[nH]c(=S)[nH]c(=O)n2n1`, the IC50 at Thymidine phosphorylase worked out at 79.4 µM. The inhibition in assay [1] is less than 50%.

As for `CC(C)(C)c1ccc(-c2cnn3c(=O)[nH]c(=O)[nH]c23)cc1`, in assay [1], the inhibition is less than 50%.

Consider `O=c1[nH]c(=S)[nH]c2c(-c3ccc(S(F)(F)(F)(F)F)cc3)cnn12`, for which, at Thymidine phosphorylase, the concentration for half-maximal inhibition (IC50) is 0.04 µM. For the same molecule, the Ratio IC50 in assay [2] stood at 800. Further, in assay [3], the inhibition result is “Active”.

`O=c1[nH]c(=O)n2ncc(-c3ccc(C(F)(F)F)cc3)c2[nH]1`: in assay [1], the inhibition was less than 50%.

`O=c1[nH]c(=O)n2ncc(Cl)c2[nH]1`: the inhibition in assay [1] was less than 50%.

In the case of `O=c1[nH]c(=S)[nH]c2c(-c3ccc(F)cc3)cnn12`, the half-inhibitory concentration (IC50) on Thymidine phosphorylase was found to be 10.5 µM. Also, in assay [1], the inhibition is 50%.

Regarding `COc1ccc(-c2cc3[nH]c(=S)[nH]c(=O)n3n2)cc1`, the IC50 on Thymidine phosphorylase is 28.4 µM. Besides, the inhibition in assay [1] was found to be 50%.

On to `CC(C)(C)c1cc2[nH]c(=S)[nH]c(=O)n2n1`, for which the half-maximal inhibitory concentration (IC50) on Thymidine phosphorylase worked out at 29.1 µM. Besides, the inhibition in assay [1] came to 50%.

Regarding `O=c1[nH]c(=S)[nH]c2ccnn12`, the IC50 at Thymidine phosphorylase came to 68.2 µM. Moreover, the inhibition in assay [1] was less than 50%.

`O=c1[nH]c(=S)[nH]c2c(I)cnn12`: at Thymidine phosphorylase, the IC50 turned out to be 20.8 µM. Also, the inhibition in assay [1] was 50%.

In the case of `O=c1[nH]c(=O)n2nc(-c3ccc(Br)cc3)cc2[nH]1`, in assay [1], the inhibition is less than 50%.

As for `Cc1cnn2c(=O)[nH]c(=O)[nH]c12`, the inhibition in assay [1] is less than 50%.

With `O=c1[nH]c(=S)[nH]c2c(Cl)cnn12`, the concentration for half-maximal inhibition (IC50) at Thymidine phosphorylase came to 27.6 µM. For the same molecule, the inhibition in assay [1] turned out to be 50%.

Take `O=c1[nH]c(=S)[nH]c2c(-c3ccc(Cl)cc3)cnn12`: the IC50 at Thymidine phosphorylase amounted to 0.54 µM. Further, the inhibition in assay [1] came out at 50%.

`O=c1[nH]c(=O)n2ncc(I)c2[nH]1`: the inhibition in assay [1] is less than 50%.

As for `O=c1[nH]c(=S)[nH]c2c(-c3ccc(I)cc3)cnn12`, the IC50 on Thymidine phosphorylase turned out to be 0.21 µM. In addition, in assay [2], the Ratio IC50 is 150.

For the molecule `O=c1[nH]c(=O)n2ncc(-c3ccc(Br)cc3)c2[nH]1`, the inhibition in assay [1] was less than 50%.

For the molecule `O=c1[nH]c(=S)[nH]c2cc(-c3ccc(C(F)(F)F)cc3)nn12`, the IC50 at Thymidine phosphorylase came to 9.9 µM. The inhibition in assay [1] worked out at 50%.

With `O=c1[nH]c(=S)[nH]c2c(-c3ccc(C(F)(F)F)cc3)cnn12`, the IC50 on Thymidine phosphorylase turned out to be 0.24 µM. Further, the inhibition in assay [1] is 50%.

For `Cc1ccc(-c2cnn3c(=O)[nH]c(=O)[nH]c23)cc1`, the inhibition in assay [1] was less than 50%.

Take `O=c1[nH]c(=O)n2nc(-c3ccc(C(F)(F)F)cc3)cc2[nH]1`: in assay [1], the inhibition is less than 50%.

With `CC(C)(C)c1ccc(-c2cc3[nH]c(=O)[nH]c(=O)n3n2)cc1`, the inhibition in assay [1] is less than 50%.

For the molecule `O=c1[nH]c(=S)[nH]c2c(Br)cnn12`, the IC50 at Thymidine phosphorylase was 44.4 µM. Besides, the inhibition in assay [1] worked out at 50%.

`O=c1[nH]c(=S)[nH]c2c(-c3ccc(Br)cc3)cnn12`: the half-inhibitory concentration (IC50) on Thymidine phosphorylase stood at 0.63 µM. Also, the inhibition in assay [1] came out at 50%.
